Measurements: ChEMBL document CHEMBL1149611, “Anti-malarial activity of N6-modified purine analogues” (Bioorg Med Chem, 2007)

Experiments:
Plasmodium falciparum [1] = assay: Antimalarial activity against drug-sensitive Plasmodium falciparum 3D7 after 24 hrs; type: functional, organism-based; details: 3D7, 24 h
Summary of the method: (§1)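 [³H]hypoxanthine incorporation assay. Compounds dissolved in DMSO and serially diluted in assay medium, final DMSO ≤0.01%. P. falciparum culture at 0.5% parasitaemia (65-75% ring stage), 2.5% haematocrit. Incubated 24 h at 37 °C in 5% CO₂, then [³H]hypoxanthine (0.1 µCi/well) added for a further 24 h. Incorporated radioactivity counted by scintillation. IC50 obtained by curve fitting. Chloroquine diphosphate used as standard.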

Plasmodium falciparum [2] = assay: Antimalarial activity against chloroquine, pyrimethamine and cycloguanil-resistant Plasmodium falciparum VS1 after 24 hrs; type: functional, organism-based; details: VS1, 24 h; summary of the method: as §1
Plasmodium falciparum [3] = assay: Antimalarial activity against chloroquine,pyrimethamine-resistant Plasmodium falciparum K1 after 24 hrs; type: functional, organism-based; details: K1, 24 h; summary of the method: as §1
KB = assay: Cytotoxicity against human KB cells; type: functional
[4] = Selectivity index, ratio of CC50 for human KB cells to IC50 for Plasmodium falciparum 3D7; type: functional
[5] = Selectivity index, ratio of CC50 for human KB cells to IC50 for Plasmodium falciparum K1; type: functional
[6] = Selectivity index, ratio of CC50 for human KB cells to IC50 for Plasmodium falciparum VS1; type: functional
Plasmodium berghei [7] = assay: Antiparasitemia activity against Plasmodium berghei infected mice (Mus musculus) at 30 mg/kg peroral dose for 4 days; type: functional; details: route oral
Summary of the method: (§2)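 Peters' suppressive test: 20 g male CD-1 mice were infected iv with 2×10^6 P. berghei AS-parasitized erythrocytes. Compound was dosed orally, 0.2 mL, in standard suspending formula (0.5% Na carboxymethylcellulose, 0.5% benzyl alcohol, 0.4% Tween 80, 0.9% NaCl) at 2 h and on days 1–4 post-infection. Parasitaemia was read microscopically from Giemsa films on day 5 as % inhibition relative to the untreated group's arithmetic mean.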

Plasmodium berghei [8] = assay: Antiparasitemia activity against Plasmodium berghei infected mice (Mus musculus) at 30 mg/kg subcutaneous dose for 4 days; type: functional
Summary of the method: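 Male CD-1 outbred mice (20 g), infected intravenously with 2×10^6 P. berghei AS parasitized red cells, received subcutaneous 0.2 mL doses in 10% DMSO/0.05% Tween 80 in water at 2 h (day 0) and on days 1, 2, 3 and 4. Day-5 Giemsa blood smears were counted microscopically, and mean group parasitaemia was expressed as % inhibition versus untreated mice.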

Plasmodium berghei [9] = assay: Antiparasitemia activity against Plasmodium berghei infected mice (Mus musculus) at 100 mg/kg intravenous dose for 4 days; type: functional
Summary of the method: (§3)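 CD-1 outbred male mice (20 g) were infected intravenously with 2×10^6 P. berghei AS parasitized red cells. Drug in 5% dextrose was given iv, 0.2 mL, at 2 h (day 0) and on days 1, 2, 3 and 4 post-infection. Day-5 Giemsa-stained blood films were counted, and results were expressed as % inhibition of mean group parasitaemia versus the untreated group.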

Plasmodium berghei [10] = assay: Antiparasitemia activity against Plasmodium berghei infected mice (Mus musculus) at 100 mg/kg peroral dose for 4 days; type: functional; details: route oral; summary of the method: as §2
Plasmodium berghei [11] = assay: Antiparasitemia activity against Plasmodium berghei infected mice (Mus musculus) at 10 mg/kg intravenous dose for 4 days; type: functional; summary of the method: as §3

Compound | IC50 (Plasmodium falciparum [1]) [µM] | IC50 (Plasmodium falciparum [2]) [µM] | IC50 (Plasmodium falciparum [3]) [µM] | CC50 (KB) [µM] | Ratio CC50/IC50 [4] | Ratio CC50/IC50 [5] | Ratio CC50/IC50 [6] | Activity (Plasmodium berghei [7]) [%] | Activity (Plasmodium berghei [8]) [%] | Activity (Plasmodium berghei [9]) [%] | Activity (Plasmodium berghei [10]) [%] | Activity (Plasmodium berghei [11]) [%]
CN(N)c1ncnc2[nH]cnc12 | 508 | 419 | 478 | – | – | – | – | – | – | – | – | –
CON(C)c1ncnc2[nH]cnc12 | > 613 | > 613 | > 613 | – | – | – | – | – | – | – | – | –
CON(C)c1ncnc2c1ncn2[C@@H]1O[C@H](CO)[C@@H](O)[C@H]1O | 21.8 | 25.2 | 12.5 | 15.3 | <1 | 1.2 | <1 | – | – | – | – | –
OC[C@H]1O[C@@H](n2cnc3/c(=N\O)[nH]cnc32)[C@H](O)[C@@H]1O | 11.6 | 8.56 | 6.9 | 44.3 | 3.8 | 6.4 | 5.2 | – | – | – | – | –
Nc1nc2c(ncn2[C@@H]2O[C@H](CO)[C@@H](O)[C@H]2O)/c(=N\O)[nH]1 | 16 | 13.3 | 10.8 | 281 | 17.5 | 25.9 | 21.1 | – | – | – | – | –
NNc1ncnc2c1ncn2[C@@H]1O[C@H](CO)[C@@H](O)[C@H]1O | 13.3 | 7.92 | 7.48 | 2.26 | <1 | <1 | <1 | – | – | – | – | –
CO/N=c1/[nH]cnc2c1ncn2[C@@H]1O[C@H](CO)[C@@H](O)[C@H]1O | 11.4 | 9.87 | 20.6 | 6.16 | <1 | <1 | <1 | – | – | – | – | –
CO/N=c1/[nH]c(N)nc2c1ncn2[C@@H]1O[C@H](CO)[C@@H](O)[C@H]1O | 232 | 225 | 184 | 784 | 3.4 | 4.3 | 3.5 | – | – | – | – | –
Nc1nc2c(ncn2[C@@H]2O[C@H](CO)[C@@H](O)[C@H]2O)/c(=N\OCc2ccccc2)[nH]1 | 183 | 126 | – | – | – | – | – | – | – | – | – | –
c1ccc(CO/N=c2/[nH]cnc3[nH]cnc23)cc1 | 400 | 352 | – | – | – | – | – | – | – | – | – | –
NNc1nc(N)nc2[nH]cnc12 | 189 | 89.3 | 109 | 1000 | 5.3 | 9.2 | 11.2 | – | – | – | – | –
CO/N=c1/[nH]cnc2[nH]cnc12 | 98.9 | > 606 | 354 | 1260 | 12.7 | 3.6 | 2.1 | – | – | – | – | –
C=CCO/N=c1/[nH]cnc2c1ncn2[C@@H]1O[C@H](CO)[C@@H](O)[C@H]1O | 3.31 | 34 | – | – | – | – | – | – | – | – | – | –
OC[C@H]1O[C@@H](n2cnc3/c(=N\OCc4ccccc4)[nH]cnc32)[C@H](O)[C@@H]1O | 13.2 | 14.2 | – | 889 | 67.6 | – | 62.6 | – | – | – | – | –
CON(C)c1nc(N)nc2c1ncn2[C@@H]1O[C@H](CO)[C@@H](O)[C@H]1O | > 306 | > 306 | > 306 | – | – | – | – | – | – | – | – | –
ONc1ncnc2[nH]cnc12 | 7.48 | 5.57 | 10.2 | 1490 | 199 | 146 | 267 | 3.9 | 1.8 | – | – | –
c1ccc(NNc2ncnc3[nH]cnc23)cc1 | 19.3 | 19.8 | – | 167 | 8.64 | – | 8.43 | – | – | – | – | –
NNc1ncnc2[nH]cnc12 | 23.1 | 18.8 | 22.1 | 49.3 | 2.1 | 2.2 | 2.6 | – | – | – | – | –
CN(N)c1nc(N)nc2[nH]cnc12 | > 558 | > 558 | > 558 | – | – | – | – | – | – | – | – | –
Nc1nc2[nH]cnc2/c(=N\O)[nH]1 | 27.8 | 16.8 | 9.03 | 45 | 1.6 | 5 | 2.7 | – | – | – | – | –
CO/N=c1/[nH]c(N)nc2[nH]cnc12 | 428 | > 555 | 435 | – | – | – | – | – | – | – | – | –
CN(N)c1ncnc2c1ncn2[C@@H]1O[C@H](CO)[C@@H](O)[C@H]1O | 72.7 | 22.5 | 35.4 | 101 | 1.4 | 2.9 | 4.5 | – | – | – | – | –
NNc1nc(N)nc2c1ncn2[C@@H]1O[C@H](CO)[C@@H](O)[C@H]1O | 10.2 | 12.2 | 10 | 1360 | 134 | 136 | 112 | 22.3 | 14 | 43.9 | 26.8 | –
CN(N)c1nc(N)nc2c1ncn2[C@@H]1O[C@H](CO)[C@@H](O)[C@H]1O | 2.27 | 0.29 | 3.6 | 1480 | 533 | 410 | 5008 | 12.3 | 28.3 | 14 | 4.8 | –
OC[C@H]1O[C@@H](n2cnc3c(NNc4ccccc4)ncnc32)[C@H](O)[C@@H]1O | 14.2 | 11 | – | 109 | 7.68 | – | 9.9 | – | – | – | – | –
CCN(CC)CCCC(C)Nc1ccnc2cc(Cl)ccc12 (centres undefined) [CHLOROQUINE] | – | – | – | 187 | – | – | – | – | – | – | – | 100
COc1cc([C@@H]2c3cc4c(cc3[C@H](O)[C@H]3COC(=O)[C@H]23)OCO4)cc(OC)c1OC [PODOFILOX] | – | – | – | 0.048 | – | – | – | – | – | – | – | –
CCc1nc(N)nc(N)c1-c1ccc(Cl)cc1 [PYRIMETHAMINE] | – | – | – | – | – | – | – | 100 | 100 | – | – | –
